Reference: PubChem BioAssay
Calls of active or inactive are those of the source.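 How the source made its calls, unless noted: active means viability at or under a set limit in both replicates, limit being median viability minus 3 SD (cut at about 48% in these data, passing the limit was not always enough); inconclusive means at or under the limit in just one replicate; inactive means at or above the limit in both replicates.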

Tests used:
[1] = Her2 expression decrease, cell viability multiplex – SKBR3 breast tumor cells, AlphaScreen, ATP viability, primary screen (AID 461;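 active means Her2 level under about 52% in both replicate screens, with viability over 70% of control, limit read from the data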;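 on Her2 level: lower value means less Her2 protein in the cells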;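 on viability: percent of carrier control wells set as 100% viability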); conditions: SKBR3 Her2 protein level, 18-24 h, measured here: SKBR3 viability, ATP luminescence, at 10 µM
[2] = target: Receptor tyrosine-protein kinase erbB-2 (Homo sapiens) (UniProt P04626); assay: as above; conditions: 18-24 h, at 10 µM, stronger effect = lower value
Chain of Receptor tyrosine-protein kinase erbB-2 (Homo sapiens) (P04626 whole entry, looked up): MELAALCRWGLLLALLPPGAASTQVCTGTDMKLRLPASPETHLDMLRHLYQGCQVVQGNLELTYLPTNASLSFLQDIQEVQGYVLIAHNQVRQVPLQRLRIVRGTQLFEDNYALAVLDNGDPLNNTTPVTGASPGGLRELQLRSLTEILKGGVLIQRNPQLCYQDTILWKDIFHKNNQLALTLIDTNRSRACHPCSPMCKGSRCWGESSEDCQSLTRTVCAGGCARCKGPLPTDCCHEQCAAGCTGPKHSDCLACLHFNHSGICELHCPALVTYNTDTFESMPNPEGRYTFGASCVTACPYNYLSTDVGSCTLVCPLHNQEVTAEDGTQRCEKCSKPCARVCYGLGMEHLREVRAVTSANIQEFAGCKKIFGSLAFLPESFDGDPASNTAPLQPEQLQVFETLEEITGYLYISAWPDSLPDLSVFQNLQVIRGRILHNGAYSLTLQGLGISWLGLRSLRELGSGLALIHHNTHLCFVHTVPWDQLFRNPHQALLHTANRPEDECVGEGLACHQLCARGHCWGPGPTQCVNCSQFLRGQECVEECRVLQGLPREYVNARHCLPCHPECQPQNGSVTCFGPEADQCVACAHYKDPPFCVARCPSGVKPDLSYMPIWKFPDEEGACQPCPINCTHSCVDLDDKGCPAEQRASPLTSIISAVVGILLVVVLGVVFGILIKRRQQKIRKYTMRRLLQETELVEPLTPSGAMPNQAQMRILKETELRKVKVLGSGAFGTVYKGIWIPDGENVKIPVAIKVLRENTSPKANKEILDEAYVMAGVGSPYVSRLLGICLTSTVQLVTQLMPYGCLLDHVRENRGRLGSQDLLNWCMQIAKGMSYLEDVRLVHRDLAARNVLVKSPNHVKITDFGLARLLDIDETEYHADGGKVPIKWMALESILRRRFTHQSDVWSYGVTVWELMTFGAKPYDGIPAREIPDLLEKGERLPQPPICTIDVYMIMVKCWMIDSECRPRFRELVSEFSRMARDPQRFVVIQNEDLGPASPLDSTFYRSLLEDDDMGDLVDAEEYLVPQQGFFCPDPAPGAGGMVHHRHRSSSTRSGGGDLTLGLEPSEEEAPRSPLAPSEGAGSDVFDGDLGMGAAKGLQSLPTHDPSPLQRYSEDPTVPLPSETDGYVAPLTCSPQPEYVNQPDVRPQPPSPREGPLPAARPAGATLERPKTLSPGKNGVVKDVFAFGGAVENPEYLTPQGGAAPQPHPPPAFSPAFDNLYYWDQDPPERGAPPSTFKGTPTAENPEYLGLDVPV

[3] = reduced viability of SK-BR-3 breast cancer cells – cell-based, 24 h, human, pilot screen (AID 572;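 active means viability at or below 10% of carrier control in both of two separate runs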;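 further: compound exposure lasted between 18 and 24 h rather than exactly 24 h; 100% = carrier-treated control wells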); conditions: SK-BR-3 viability, CellTiter-Glo luminescence, at 10 µM, stronger effect = lower value
[4] = HUVEC growth inhibition – cell-based, human, primary screen (AID 575;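 active means viability at or below 30% in both replicate assays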;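 further: 100% = median of untreated cell wells with 0.1% DMSO on each plate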); conditions: HUVEC proliferation, CellTiter-Glo luminescence, 72 h; at 10 µM; stronger effect = lower value
How it was run: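 System – primary HUVEC, no more than 12 passages · Medium – Low-serum (2% FBS) EBM, supplemented · Times – 72 h exposure, 37 °C, 5% CO2, 30 min RT equilibration · Measured by – luminescent ATP assay · Read-out – % viability relative to median vehicle-well signal on each plate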

[5] = H69AR cell proliferation blockers – human, duplicate replicates, primary screen (AID 580); conditions: H69AR lung tumor cells viability, ATP luminescence, 72 h; at 10 µM; stronger effect = lower value;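 further: 100% = mean luminescence of untreated wells and 0% = no signal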
[6] = MRP1 drug-resistance reversers in H69AR cells – cell-based, doxorubicin co-treatment, pilot screen (AID 601;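 active means viability loss from added drug above about 55%, and viability with drug at most 40%, in both replicates, limit read from the data, passing the limit was not always enough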); conditions: CellTiter-Glo, 72 h, at 10 µM; for differential viability (reversal): stronger effect = higher value
[7] = yeast transport mutant growth inhibition pilot in 384-well plates, post-Golgi transport modulator project (AID 636; in the data active means inhibition above about 31%); conditions: absorbance 615 nm, about 18 h, stronger effect = higher value
[8] = growth suppression of yeast trafficking mutant, preliminary HTS, modulators of trafficking downstream of Golgi apparatus project, 1536-format plate, OD 615 nm (AID 637; in the data active means inhibition above about 30%); conditions: yeast transport mutant growth, absorbance 615 nm, 18 h; stronger effect = higher value
[9] = H69AR cells + 2 uM doxorubicin, measured here: viability with 2 uM doxorubicin, stronger effect = lower value
[10] = H69AR cells, compound alone cytotoxicity

Row | Structure (SMILES) | viability [1] [%] | Her2 level [2] | viability [3] | viability [4] | viability [5] | differential viability (reversal) ([6]; H69AR cells + 2 uM doxorubicin) | viability [6, 9] [%] | viability [6, 10] [%] | inhibition [7] | inhibition [8]
1 | CC1CCCCC1NC(=O)c1ccc(N2CCCC2=O)cc1 (stereo not given) | 112 | 106% (inactive) | 112% (inactive) | 111% (inactive) | 90.3% (inactive) | 7.01% (inactive) | 83.2 | 90.3 | -2.21% (inactive) | 2.79% (inactive)
2 | Cc1nnc(SCC(=O)Nc2ccc(Br)cn2)[nH]c1=O | 118 | 85% (inactive) | 118% (inactive) | 98.7% (inactive) | 98.3% (inactive) | 4.71% (inactive) | 93.6 | 98.3 | 1.84% (inactive) | 8.17% (inactive)
3 | Fc1ccc(-c2csc3nnc(SCc4cccnc4)n23)cc1 | 108 | 112% (inactive) | 108% (inactive) | 85.7% (inactive) | 82.9% (inactive) | -2.03% (inactive) | 84.9 | 82.9 | -4.62% (inactive) | 8.33% (inactive)
4 | CC1(C)CC(=O)C(C#N)=C(NCCCO)C1 | 99.5 | 98.5% (inactive) | 99.5% (inactive) | 91.5% (inactive) | 100% (inactive) | -2.31% (inactive) | 103 | 100 | -1.2% (inactive) | 0.97% (inactive)
5 | CCCn1nnnc1SCC(=O)c1ccc2c(c1)OCCO2 | 90 | 108% (inactive) | 90% (inactive) | 110% (inactive) | 106% (inactive) | 13.4% (inactive) | 92.8 | 106 | 2.67% (inactive) | 10.7% (inactive)
6 | O=C(CN(Cc1ccco1)C(=O)CNS(=O)(=O)c1ccc(Cl)cc1)NCc1ccc(F)cc1 | 118 | 106% (inactive) | 118% (inactive) | 83.4% (inactive) | 81.4% (inactive) | -5.12% (inactive) | 86.5 | 81.4 | -0.53% (inactive) | 1.77% (inactive)
7 | CN(C)c1nc(Nc2ccc(Cl)cc2)nc(OCC#N)n1 | 105 | 80.5% (inactive) | 105% (inactive) | 63.2% (inactive) | 81.8% (inactive) | -14.6% (inactive) | 96.3 | 81.8 | -0.26% (inactive) | 11% (inactive)
8 | N#CC1=C(N)N(c2ccccc2)C2=C(C(=O)CCC2)C1c1cccs1 (stereo not given) | 96.5 | 97.5% (inactive) | 96.5% (inactive) | 80.8% (inactive) | 70.3% (inactive) | 46.8% (inactive) | 23.5 | 70.3 | -5.95% (inactive) | 0.83% (inactive)
9 | CC(=O)c1cccc(N(CC(=O)N2CCCC2)S(C)(=O)=O)c1 | 91.5 | 93% (inactive) | 91.5% (inactive) | 99.3% (inactive) | 99.7% (inactive) | 5.66% (inactive) | 94.1 | 99.7 | -6.67% (inactive) | 0.48% (inactive)
10 | CCC(Sc1ccc(C(=O)O)cc1)C(=O)O (stereo not given) | 86.5 | 96% (inactive) | 86.5% (inactive) | 95.2% (inactive) | 93.9% (inactive) | 3.74% (inactive) | 90.2 | 93.9 | -1.97% (inactive) | -10% (inactive)
11 | COc1ccc(N2CCN(c3nc4c(c(=O)[nH]c(=O)n4C)n3CCCc3ccccc3)CC2)cc1 | 120 | 102% (inactive) | 120% (inactive) | 94% (inactive) | 84.9% (inactive) | -2.09% (inactive) | 87 | 84.9 | -6.8% (inactive) | 0.48% (inactive)
12 | CC(NC(=O)c1ccc(F)cc1)C(c1cccs1)N1CCN(C)CC1 (stereo not given) | 90.5 | 86.5% (inactive) | 90.5% (inactive) | 98% (inactive) | 91.9% (inactive) | 0.16% (inactive) | 91.7 | 91.9 | -6% (inactive) | 3.44% (inactive)
13 | CN1CCN(CCCNC(=O)C2CC(=O)N(C3CCCCC3)C2)CC1 (stereo not given) | 106 | 90% (inactive) | 106% (inactive) | 88.8% (inactive) | 91.4% (inactive) | -3.83% (inactive) | 95.2 | 91.4 | -4.47% (inactive) | 3.06% (inactive)
14 | CCCN(Cc1cc2cc(C)ccc2[nH]c1=O)C(=O)c1cccc(OC)c1 | 114 | 91% (inactive) | 114% (inactive) | 70.6% (inactive) | 81.2% (inactive) | -0.89% (inactive) | 82.1 | 81.2 | -7.07% (inactive) | -0.65% (inactive)
15 | CCCCNS(=O)(=O)c1ccc(OC)c2ncccc12 | 102 | 108% (inactive) | 102% (inactive) | 102% (inactive) | 90% (inactive) | 0.295% (inactive) | 89.7 | 90 | -4.32% (inactive) | -3.33% (inactive)
16 | CCOC(=O)c1cc2sc(C)cc2n1C(C)C(=O)OCC (stereo not given) | 97.5 | 79% (inactive) | 97.5% (inactive) | 95.8% (inactive) | 86.3% (inactive) | -6.21% (inactive) | 92.5 | 86.3 | -3.6% (inactive) | 1.8% (inactive)

Row | Structure (SMILES) | viability [1] [%] | Her2 level [2] | viability [3] | viability [4] | viability [5] | differential viability (reversal) ([6]; H69AR cells + 2 uM doxorubicin) | viability [6, 9] [%] | viability [6, 10] [%] | inhibition [7] | inhibition [8]
17 | CN(CCC#N)C(=O)COC(=O)c1ccc(Cl)c(S(N)(=O)=O)c1 | 104 | 97.5% (inactive) | 104% (inactive) | 106% (inactive) | 95.9% (inactive) | 7.13% (inactive) | 88.8 | 95.9 | -4.93% (inactive) | 3.71% (inactive)
18 | Cc1nnc(SCc2cc(=O)[nH]c(N3CCCCC3)n2)s1 | 94 | 86.5% (inactive) | 94% (inactive) | 107% (inactive) | 94.1% (inactive) | 2.25% (inactive) | 91.9 | 94.1 | -7.3% (inactive) | -2.86% (inactive)
19 | COc1cccc(OCc2nc3c4cnn(-c5ccccc5)c4ncn3n2)c1 | 97.5 | 99.5% (inactive) | 97.5% (inactive) | 80.1% (inactive) | 67.8% (inactive) | -20.5% (inactive) | 88.3 | 67.8 | -2.24% (inactive) | 3.44% (inactive)
20 | C=CCSc1nc2c(c(=O)[nH]c(=O)n2C)n1C(C)C | 85.5 | 89% (inactive) | 85.5% (inactive) | 88.9% (inactive) | 106% (inactive) | 17.9% (inactive) | 88.2 | 106 | -2.63% (inactive) | -1.64% (inactive)
21 | O=C(CN(C(=O)CCNC(=O)c1ccco1)c1ccccc1)NC1CCCC1 | 93 | 112% (inactive) | 93% (inactive) | 103% (inactive) | 93.5% (inactive) | -5.44% (inactive) | 98.9 | 93.5 | 2.53% (inactive) | 33.5% (active)
22 | Cn1c(=O)c2c3c(sc2n2c(SCc4ccccc4)nnc12)CCCC3 | 77 | 91.5% (inactive) | 77% (inactive) | 88.8% (inactive) | 87.5% (inactive) | 9.04% (inactive) | 78.4 | 87.5 | -2.93% (inactive) | -1.75% (inactive)
23 | CCCCCC1CC(CC(C)C(=O)Nc2nncs2)C(=O)O1 (stereo not given) | 90.5 | 86.5% (inactive) | 90.5% (inactive) | 85.2% (inactive) | 93.3% (inactive) | 7.83% (inactive) | 85.4 | 93.3 | -5.6% (inactive) | -2.86% (inactive)
24 | CCOc1cc(-c2nc(-c3ccccc3OC)no2)cc(OCC)c1OCC | 90 | 96.5% (inactive) | 90% (inactive) | 97.4% (inactive) | 92.5% (inactive) | -2.62% (inactive) | 95.1 | 92.5 | -2.13% (inactive) | 22% (inactive)
25 | CC(C)(Oc1ccc(Cl)cc1)C(=O)NC1CCSC1=O (stereo not given) | 101 | 104% (inactive) | 101% (inactive) | 90.3% (inactive) | 114% (inactive) | 19.5% (inactive) | 94.6 | 114 | 0.27% (inactive) | -9.52% (inactive)
26 | O=C(c1ccc(Cl)cc1)C1CCN(C(=O)NC2CCCCC2)CC1 | 92 | 92% (inactive) | 92% (inactive) | 101% (inactive) | 101% (inactive) | 14% (inactive) | 87 | 101 | -4.8% (inactive) | -7.26% (inactive)
27 | CCOC(=O)CSC1=C(C#N)C(=O)NC(c2ccc(OC)c(OC)c2)S1 (stereo not given) | 104 | 99% (inactive) | 104% (inactive) | 74.6% (inactive) | 97.2% (inactive) | -1.72% (inactive) | 99 | 97.2 | -4.79% (inactive) | 0.16% (inactive)
28 | COc1ccccc1OCc1ccc(C(=O)NC(C)(C)C)o1 | 83 | 102% (inactive) | 83% (inactive) | 94.2% (inactive) | 95.4% (inactive) | 14.6% (inactive) | 80.9 | 95.4 | 1.71% (inactive) | -5.82% (inactive)
29 | CCn1c(=O)cc(SCC(=O)NCC2CCCO2)c2ccccc21 (stereo not given) | 89 | 87% (inactive) | 89% (inactive) | 88.7% (inactive) | 87% (inactive) | 8.63% (inactive) | 78.4 | 87 | -3.03% (inactive) | -7.27% (inactive)
30 | Cc1nnc(C)c2c(C)n(-c3ccc(Br)cc3)c(C)c12 | 110 | 110% (inactive) | 110% (inactive) | 92.3% (inactive) | 104% (inactive) | 17.2% (inactive) | 87.2 | 104 | -7.07% (inactive) | 1.61% (inactive)
31 | COC(=O)c1onc(C(=O)c2ccccc2)c1C(=O)OC | 104 | 89.5% (inactive) | 104% (inactive) | 98.8% (inactive) | 97.1% (inactive) | 12.7% (inactive) | 84.4 | 97.1 | -4.34% (inactive) | 3.71% (inactive)
32 | c1csc(-c2nc3nc4ccccc4nc3n2Cc2ccc3c(c2)OCO3)c1 | 98.5 | 75% (inactive) | 98.5% (inactive) | 61.6% (inactive) | 78% (inactive) | 16.4% (inactive) | 61.6 | 78 | 10.5% (inactive) | 0.79% (inactive)
